Measured values as given in ChEMBL document CHEMBL1151859, “Structure-activity relationship studies of a novel series of anthrax lethal factor inhibitors” (Bioorg Med Chem, 2009).
Activity calls are given as the source filed them. The calls are words filed in the database; no cut-off is given here.

How the values were obtained:
[1] = system: HeLa; test: Protection against anthrax protective antigen-38/LF-induced cell death in human HeLa cells assessed as MEK1 cleavage at 30 uM treated 90 mins after PA38/LA challenge immunoblotting assay; format: functional, cell-based
[2] = molecular target: T1, Lethal factor (Bacillus anthracis, UniProt P15917); test: Inhibition of Bacillus anthracis lethal factor assessed as cleavage of MAPKK by fluorescence peptide cleavage assay
T1 sequence (P15917 whole entry): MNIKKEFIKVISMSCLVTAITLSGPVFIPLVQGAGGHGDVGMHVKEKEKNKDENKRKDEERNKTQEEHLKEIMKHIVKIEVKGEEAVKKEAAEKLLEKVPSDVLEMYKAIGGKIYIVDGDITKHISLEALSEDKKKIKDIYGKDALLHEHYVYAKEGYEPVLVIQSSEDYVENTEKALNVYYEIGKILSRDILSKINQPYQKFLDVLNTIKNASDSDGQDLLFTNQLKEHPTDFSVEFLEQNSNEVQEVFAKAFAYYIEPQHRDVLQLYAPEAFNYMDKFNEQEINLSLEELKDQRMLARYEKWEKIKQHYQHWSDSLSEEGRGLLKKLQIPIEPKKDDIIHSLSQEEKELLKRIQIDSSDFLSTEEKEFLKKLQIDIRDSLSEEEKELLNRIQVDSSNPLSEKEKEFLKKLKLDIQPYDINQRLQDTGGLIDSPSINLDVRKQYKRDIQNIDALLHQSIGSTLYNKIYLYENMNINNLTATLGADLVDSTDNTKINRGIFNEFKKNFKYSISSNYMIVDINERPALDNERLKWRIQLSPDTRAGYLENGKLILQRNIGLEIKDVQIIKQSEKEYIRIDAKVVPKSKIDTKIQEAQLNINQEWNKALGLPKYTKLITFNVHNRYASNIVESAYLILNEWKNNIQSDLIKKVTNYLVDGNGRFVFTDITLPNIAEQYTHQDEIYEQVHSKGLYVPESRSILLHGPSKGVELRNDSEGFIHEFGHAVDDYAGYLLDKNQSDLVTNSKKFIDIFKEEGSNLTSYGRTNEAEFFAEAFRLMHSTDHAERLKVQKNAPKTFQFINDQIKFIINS

[3] = molecular target: 72 kDa type IV collagenase (Homo sapiens) (UniProt P08253); test: Inhibition of human MMP2 up to 100 uM by fluorescence peptide cleavage assay
72 kDa type IV collagenase (Homo sapiens), sequence (P08253 110-660 limits assumed): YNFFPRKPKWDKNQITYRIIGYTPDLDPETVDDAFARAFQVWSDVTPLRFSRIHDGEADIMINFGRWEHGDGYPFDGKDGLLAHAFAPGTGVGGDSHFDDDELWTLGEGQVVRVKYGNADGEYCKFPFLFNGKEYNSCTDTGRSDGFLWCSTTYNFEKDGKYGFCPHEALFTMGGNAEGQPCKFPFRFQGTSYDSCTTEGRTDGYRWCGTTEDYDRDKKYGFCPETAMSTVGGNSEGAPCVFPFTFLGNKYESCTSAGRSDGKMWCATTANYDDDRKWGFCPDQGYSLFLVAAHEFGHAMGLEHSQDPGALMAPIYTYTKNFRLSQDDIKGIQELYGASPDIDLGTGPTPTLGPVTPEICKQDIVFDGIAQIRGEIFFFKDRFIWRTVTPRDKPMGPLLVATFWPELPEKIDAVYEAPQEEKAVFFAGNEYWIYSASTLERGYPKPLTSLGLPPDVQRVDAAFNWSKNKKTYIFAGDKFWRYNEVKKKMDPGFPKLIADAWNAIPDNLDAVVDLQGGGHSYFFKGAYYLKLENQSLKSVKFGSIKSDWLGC
Procedure, shortened: (§1)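 Pro-MMP-2 or pro-MMP-9 activated with 1 mM APMA (20 min or 2 h, respectively), then used at 10 μg/mL with 5-FAM/QXL520 peptide substrate in kit assay buffer.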

[4] = molecular target: Matrix metalloproteinase-9 (Homo sapiens) (UniProt P14780); test: Inhibition of human MMP9 up to 100 uM by fluorescence peptide cleavage assay; procedure, shortened: as §1
Matrix metalloproteinase-9 (Homo sapiens), sequence (P14780 whole entry): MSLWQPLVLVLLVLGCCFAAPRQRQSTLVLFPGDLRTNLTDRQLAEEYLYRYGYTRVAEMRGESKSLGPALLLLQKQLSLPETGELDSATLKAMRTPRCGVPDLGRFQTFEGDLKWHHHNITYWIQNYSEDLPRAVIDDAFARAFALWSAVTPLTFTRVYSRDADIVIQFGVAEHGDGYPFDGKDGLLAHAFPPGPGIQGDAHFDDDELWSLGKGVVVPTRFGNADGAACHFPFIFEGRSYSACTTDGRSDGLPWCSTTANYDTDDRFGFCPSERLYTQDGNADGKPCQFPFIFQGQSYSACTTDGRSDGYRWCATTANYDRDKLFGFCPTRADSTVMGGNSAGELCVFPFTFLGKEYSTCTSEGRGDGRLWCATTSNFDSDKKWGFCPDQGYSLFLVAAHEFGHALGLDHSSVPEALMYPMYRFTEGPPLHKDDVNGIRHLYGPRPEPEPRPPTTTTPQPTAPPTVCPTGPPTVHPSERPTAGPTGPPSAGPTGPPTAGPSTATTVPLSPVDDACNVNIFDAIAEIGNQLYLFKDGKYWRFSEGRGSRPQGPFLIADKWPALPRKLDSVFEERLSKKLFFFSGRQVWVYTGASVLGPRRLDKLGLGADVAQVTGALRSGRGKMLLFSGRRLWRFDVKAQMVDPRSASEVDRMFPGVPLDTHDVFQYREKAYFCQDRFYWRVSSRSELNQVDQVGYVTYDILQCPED

[5] = system: HeLa; test: Protection against anthrax protective antigen-38/LF-induced cell death in human HeLa cells assessed as MEK1 cleavage at 300 uM treated 90 mins after PA38/LA challenge immunoblotting assay; format: functional, cell-based
[6] = system: RAW264.7; test: Protection against anthrax protective antigen-38/LF-induced cell death in mouse RAW264.7 cells pretreated for 2 hrs followed by PA38/LA challenge assessed as cell viability measured after 4 hrs by ATPlite assay; format: functional, cell-based
[7] = Solubility at 500 uM; format: physicochemical
[8] = Chemical stability of the compound; format: physicochemical
[9] = system: Bacillus anthracis; test: Antibacterial activity against Bacillus anthracis Sterene infected in A/J mouse assessed as mouse survival at 25 mg/kg, ip daily after 24 hrs of infection for 8 days relative to control; format: functional, organism-based; parameters: dose 25 mg/kg
[10] = system: HeLa; test: Protection against anthrax protective antigen-38/LF-induced cell death in human HeLa cells assessed as MEK1 cleavage at 100 uM treated 90 mins after PA38/LA challenge immunoblotting assay; format: functional, cell-based
[11] = system: Bacillus anthracis; test: Antibacterial activity against Bacillus anthracis Sterene infected in A/J mouse assessed as mouse survival at 25 mg/kg, ip daily after 24 hrs of infection for 8 days; format: functional, organism-based; parameters: dose 25 mg/kg

With `Cc1cc(S(=O)(=O)N[C@H](C(=O)NO)C2CCOCC2)ccc1F` the Activity [1] was “Active”.

In the case of `Cc1ccc(NS(=O)(=O)c2cccs2)cc1Cl`, the IC50 [2] is reported as > 100 µM, the Activity [3] is reported as “inactive” and the Activity [4] is reported as “inactive”.

In the case of `Cc1ccc(S(=O)(=O)Nc2cccs2)cc1Cl`, the IC50 [2] is reported as > 50 µM, the Activity [3] is reported as “inactive” and the Activity [4] is reported as “inactive”.

For `Nc1ccc(Nc2ccc(N)cc2S(=O)(=O)O)cc1`, the Activity [5] was “Active”.

With `CC(C)(C)c1ccc(-c2noc(C(=O)NNC(=S)Nc3ccc(C(F)(F)F)cc3)n2)cc1` the Activity [1] was “Active”.

For `COc1ccc(-c2ccc(S(=O)(=O)Nc3cccs3)cc2)cc1`, the IC50 [2] was > 50 µM, the Activity [3] was “inactive” and the Activity [4] was “inactive”.

In the case of `O=S(=O)(Nc1cccs1)c1ccc(-c2ccc(Cl)cc2)cc1`, the IC50 [2] is reported as > 50 µM, the Activity [3] is reported as “inactive” and the Activity [4] is reported as “inactive”.

`O=S(=O)(Nc1sccc1-c1nc2ccccc2s1)c1ccc(-c2ccc(Cl)cc2)cc1` gave an IC50 [2] of 3 µM, a Ki [2] of 1.7 µM and an EC50 [6] of 0.251 µM. The solubility [7] was “Insoluble”.

For `Cc1ccc(NS(=O)(=O)c2cccs2)cc1C(F)(F)F`, the IC50 [2] was > 100 µM, the Activity [3] was “inactive” and the Activity [4] was “inactive”.

In the case of `O=S(=O)(Nc1ccccc1)c1cccs1`, the IC50 [2] is reported as > 100 µM, the Activity [3] is reported as “inactive” and the Activity [4] is reported as “inactive”.

For `Cc1csc(NS(=O)(=O)c2ccc([N+](=O)[O-])cc2)c1-c1nc2ccccc2s1`, the IC50 [2] was 11 µM, the Stability [8] was 99% and the solubility [7] was “Insoluble”.

In the case of `O=S(=O)(Nc1sccc1-c1nc2ccccc2s1)c1ccc2ncsc2c1`, the IC50 [2] is reported as 10 µM, the EC50 [6] is reported as 1.6 µM and the Stability [8] is reported as 99.9%.

With `CC(C)(C)C(=O)CSC1=NNC(c2ccccc2)S1` (stereo not drawn) the Activity [1] was “inactive”.

For `CCOC(=O)CCc1c(CC(=O)OCC)c[nH]c1/C=N/O`, the Activity [1] was “inactive”.

`Cc1ccc(S(=O)(=O)Nc2sccc2-c2nc3ccccc3s2)cc1Cl` showed an IC50 [2] of 6.6 µM, an EC50 [6] of 1 µM and a Stability [8] of 99%. For the same compound, the Activity [9] was “Active”.

For `O=S(=O)(Nc1cccc(C(F)(F)F)c1)c1cccs1`, the IC50 [2] was > 100 µM, the Activity [3] was “inactive” and the Activity [4] was “inactive”.

With `COc1ccc(-c2ccc(S(=O)(=O)Nc3sccc3-c3nc4ccccc4s3)cc2)cc1` the IC50 [2] was 3.8 µM, the EC50 [6] was 0.506 µM and the Stability [8] was 84%. The Activity [10] was “Active”, the Activity [11] was “Active” and the solubility [7] was “Insoluble”.

In the case of `N#C/C(=C\c1ccc([N+](=O)[O-])s1)C(=O)c1ccco1`, the IC50 [2] is reported as 19 µM and the Ki [2] is reported as 6.6 µM.

For `COc1ccc(-c2ccc(S(=O)(=O)Nc3sccc3-c3nc4ccccc4s3)cc2Cl)cc1`, the IC50 [2] was 3 µM.

`Cc1ccc(S(=O)(=O)Nc2scc(C)c2-c2nc3ccccc3s2)cc1F` gave an IC50 [2] of 35 µM.

Compound `Cc1cc(S(=O)(=O)Nc2scc(C)c2-c2nc3ccccc3s2)ccc1F` has an IC50 [2] of 17 µM.

With `Cc1csc(NS(=O)(=O)c2ccc(F)cc2)c1-c1nc2ccccc2s1` the IC50 [2] was > 100 µM.

With `COc1ccc(-c2ccc(S(=O)(=O)Nc3oncc3-c3nc4ccccc4s3)cc2)cc1` the IC50 [2] was > 100 µM.

For `COc1ccc(-c2ccc(S(=O)(=O)Nc3ccccc3-c3nc4ccccc4s3)cc2)cc1`, the IC50 [2] was > 100 µM.

Compound `COc1ccc(S(=O)(=O)Nc2scc(C)c2-c2nc3ccccc3s2)cc1OC` has an IC50 [2] of 34 µM.

In the case of `Cc1csc(NS(=O)(=O)c2ccc3ccccc3c2)c1-c1nc2ccccc2s1`, the IC50 [2] is reported as 12 µM.

`O=S(=O)(Nc1sccc1-c1nc2ccccc2s1)c1ccccc1C(F)(F)F` gave an IC50 [2] of 9.3 µM.

Compound `COc1ccc(S(=O)(=O)Nc2sccc2-c2nc3ccccc3s2)cc1` has an IC50 [2] of 18 µM.
